The test system of series [1] is CNE. Description: Cytotoxicity against human CNE cells incubated for 72 hrs by MTT assay. In kind it is functional. In a few lines:
(§1)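 MTT assay. Cells seeded at 5 × 10³/well and grown 24 h at 37 °C, 5% CO₂. Compounds added at several concentrations in triplicate wells, with 0.1% DMSO control, for 72 h. MTT then added for 4 h, formazan dissolved in DMSO, and absorbance read at 570 nm. GI₅₀ by Logit method; three experiments.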
(In general: Tetrazolium dyes change colour on reduction, which living cells bring about.)

Series [2] is described as follows: Cytotoxicity against human KYSE-150 cells incubated for 72 hrs by MTT assay. In kind it is functional. The conditions noted are these: KYSE-150, 72 h. In a few lines: as §1
The test system of series [3] is ZR-75-30. Nature of the series: Cytotoxicity against human ZR75-30 cells incubated for 72 hrs by MTT assay. In kind it is functional. Conditions: ZR-75-30, 72 h. In a few lines: as §1
Series [4] has as its system HCT-116. Description: Cytotoxicity against human HCT116 cells incubated for 72 hrs by MTT assay. Conditions: HCT-116, 72 h. In kind it is functional. In a few lines: as §1
For series [5], the system named is A549. Nature of the series: Cytotoxicity against human A549 cells incubated for 72 hrs by MTT assay. Conditions: A549, 72 h. In kind it is functional. In a few lines: as §1
Series [6] addresses DNA topoisomerase 2-alpha (Homo sapiens) (UniProt P11388). Nature of the series: Inhibition of human Top2alpha assessed as suppression of supercoiled pBR322 DNA relaxation at 50 uM incubated for 30 mins in presence of excess ATP level by electrophoresis method.
For series [7], the target named is T1, DNA topoisomerase 1 (Homo sapiens) (UniProt P11387).
T1 sequence (whole entry): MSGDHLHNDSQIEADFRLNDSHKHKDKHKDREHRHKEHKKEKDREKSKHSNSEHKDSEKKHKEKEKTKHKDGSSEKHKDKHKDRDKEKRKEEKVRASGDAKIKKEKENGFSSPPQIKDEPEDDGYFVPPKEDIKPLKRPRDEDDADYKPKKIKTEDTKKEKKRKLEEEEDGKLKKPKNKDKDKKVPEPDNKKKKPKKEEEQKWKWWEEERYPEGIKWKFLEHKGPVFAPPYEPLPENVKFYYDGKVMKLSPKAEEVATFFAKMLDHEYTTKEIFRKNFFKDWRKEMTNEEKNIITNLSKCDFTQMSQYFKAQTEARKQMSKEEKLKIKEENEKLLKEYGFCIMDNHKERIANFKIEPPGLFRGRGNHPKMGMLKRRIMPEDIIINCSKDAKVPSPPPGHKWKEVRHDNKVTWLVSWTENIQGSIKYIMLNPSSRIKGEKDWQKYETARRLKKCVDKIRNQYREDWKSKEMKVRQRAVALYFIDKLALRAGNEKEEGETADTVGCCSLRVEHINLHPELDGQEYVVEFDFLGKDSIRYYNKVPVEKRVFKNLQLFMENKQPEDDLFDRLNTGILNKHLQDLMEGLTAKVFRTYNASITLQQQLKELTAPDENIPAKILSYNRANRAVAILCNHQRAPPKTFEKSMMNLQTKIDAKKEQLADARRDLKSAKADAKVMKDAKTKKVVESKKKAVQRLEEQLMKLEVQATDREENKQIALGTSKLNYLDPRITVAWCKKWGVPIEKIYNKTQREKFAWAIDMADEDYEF
Nature of the series: Inhibition of Top1 assessed as suppression of supercoiled pBR322 DNA relaxation measuring appearance of short DNA fragments at 100 uM incubated for 15 mins by electrophoresis method.

Series [8] relates to SAOS-2. Nature of the series: Cytotoxicity against human Saos2 cells incubated for 72 hrs by MTT assay. In kind it is functional. Conditions: SAOS-2, 72 h. In a few lines: as §1
Series [9] relates to HL-60. Nature of the series: Cytotoxicity against human HL60 cells incubated for 72 hrs by MTT assay. The conditions noted are these: HL-60, 72 h. Format: functional. In a few lines: as §1
Series [10] has as its system PC-3. Description: Cytotoxicity against human PC3 cells incubated for 72 hrs by MTT assay. Format: functional. The conditions noted are these: PC-3, 72 h. In a few lines: as §1
Series [11] has as its system HepG2. Description: Cytotoxicity against human HepG2 cells incubated for 72 hrs by MTT assay. Format: functional. Conditions: HepG2, 72 h. In a few lines: as §1
Series [12] has as its system U2OS. Nature of the series: Cytotoxicity against human U2OS cells incubated for 72 hrs by MTT assay. Format: functional. In a few lines: as §1
The subject of series [13] is PANC-1. Description: Cytotoxicity against human PANC1 cells incubated for 72 hrs by MTT assay. Conditions: PANC-1, 72 h. Format: functional. In a few lines: as §1
Series [14] relates to MDA-MB-435. Description: Cytotoxicity against human MDA-MB-435 cells incubated for 72 hrs by MTT assay. Conditions: MDA-MB-435, 72 h. Format: functional. In a few lines:
as §1

In series [15] the test system is Mus musculus. Description: Toxicity in BALB/C nude mouse xenografted with human A549 cells assessed as reduction in body weight at 1 mg/kg, ip for 13 days measured on 30 to 33 days post implantation. In kind it is organism-based. More on the design: dose 1 mg/kg, route intraperitoneal. Conditions: in vivo. In a few lines: (§2)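 Cells implanted subcutaneously in right axilla of nude mice; dosing began at tumor volume about 100−300 mm³ (day 17). Randomized, six mice per treatment group and eight controls; ip injection. Tumor volume by caliper, TV = 1/2 × a × b², with body weight every 4 days. Mice sacrificed day 30−33 and tumors removed. Mean SEM, Student's t test versus control.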
For orientation: In xenograft studies the graft and the host belong to different species.

Series [16] concerns A549. Nature of the series: Antitumor activity against human A549 cells xenografted in BALB/C nude mouse assessed as tumor growth inhibition at 1 mg/kg, ip for 13 days measured on 30 to 33 days post implantation. More on the design: dose 1 mg/kg. Format: functional, organism-based. In a few lines:
as §2

Series [17] deals with DNA topoisomerase 2-alpha (Homo sapiens) (UniProt P11388). Description: Inhibition of human Top2alpha assessed as suppression of supercoiled pBR322 DNA relaxation at 50 uM incubated for 30 mins by electrophoresis method.
Series [18] concerns A549. Description: Induction of apoptosis in human A549 cells at 5 uM incubated for 48 hrs by flow cytometry (reference value: 0.43%). In kind it is functional. For orientation: A flow cytometer gives signals particle by particle.
For series [19], the system named is A549. Nature of the series: Induction of apoptosis in human A549 cells assessed as change in cell morphology at 5 uM incubated for 48 hrs by immunostaining based light microscopy. In kind it is functional. In a few lines:
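A549 cells exposed to 5 μM compound, or DMSO, for 48 h. Morphology judged under a light microscope.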

The subject of series [20] is Mus musculus. Description: Toxicity in BALB/C nude mouse xenografted with human HCT116 cells assessed as reduction in body weight at 2 mg/kg, ip administered as a single dose on 17th day and measured on 30 to 33 days post implantation. Conditions: in vivo. Also noted: dose 2 mg/kg, route intraperitoneal. Format: organism-based, HCT-116. In a few lines:
as §2

The subject of series [21] is HCT-116. Nature of the series: Antitumor activity against human HCT116 cells xenografted in BALB/C nude mouse assessed as tumor growth inhibition at 2 mg/kg, ip administered as a single dose on 17th day and measured on 30 to 33 days post implantation. In kind it is functional, organism-based. Also noted: dose 2 mg/kg. In a few lines: as §2
Series [22] deals with Nucleic Acid. Nature of the series: Binding affinity at calf thymus DNA minor groove assessed as displacement of Hoechst 33258 dye incubated for 20 mins by microplate reader based assay. In kind it is nucleic-acid assay. Conditions: Bos taurus.
Series [23] addresses T1, DNA topoisomerase 1 (Homo sapiens). Nature of the series: Inhibition of Top1 assessed as stabilization of Top1-pUC19 DNA cleavage complex measuring increase of nicked DNA at 100 uM incubated for 15 mins by electrophoresis method.
Series [24] has as its target DNA topoisomerase 2-alpha (Homo sapiens) (UniProt P11388). Nature of the series: Inhibition of human Top2alpha assessed as stabilization of Top2-pBr322 DNA cleavage complex measuring linear DNA formation at 100 uM incubated for 20 mins by electrophoresis method. In a few lines:
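Top2α drug screening kit with 8 units hTop2α and pBR322 plasmid. After reaction, proteinase K (200 μg/mL final) 20 min at 50 °C. Electrophoresis in TAE with 0.5 μg/mL ethidium bromide to resolve nicked, linear, relaxed and supercoiled forms.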

Series [25] has as its system Nucleic Acid. Nature of the series: Induction of DNA intercalation in Escherichia coli pBR322 DNA assessed as induction of supercoiled DNA at 100 uM incubated for 15 mins by electrophoresis based Top1 unwinding assay. Format: nucleic-acid assay.
Series [26] relates to Nucleic Acid. Nature of the series: Binding affinity at calf thymus DNA at 50 uM after 20 mins by UV/vis absorbance titration based assay. Conditions: Bos taurus. Format: nucleic-acid assay. In a few lines: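 ct-DNA in DPBS pH 7.4, concentration set by A260 (13200 M⁻¹/cm per bp). Compounds at 50 μM in DPBS with 1% DMSO, with or without ct-DNA 0−100 μM. After 20 min equilibration at room temperature, absorption spectra recorded over 220−400 nm in a microplate reader. Hypochromic or bathochromic shifts taken as the sign of binding.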

Series [27] concerns the target T1, DNA topoisomerase 1 (Homo sapiens). Description: Inhibition of Top1 assessed as suppression of supercoiled pBR322 DNA relaxation measuring appearance of short DNA fragments at 50 uM incubated for 15 mins by electrophoresis method.
Series [28] shares this target. Description: Inhibition of Top1 assessed as suppression of supercoiled pBR322 DNA relaxation measuring appearance of short DNA fragments at 500 uM incubated for 15 mins by electrophoresis method.
Series [29] deals with Nucleic Acid. Nature of the series: Induction of DNA intercalation in Escherichia coli pBR322 DNA assessed as induction of supercoiled DNA at 1 ug/ml incubated for 15 mins by electrophoresis based Top1 unwinding assay. Format: nucleic-acid assay. In a few lines:
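pBR322 plasmid (0.25 μg) preincubated with 100 μM compound or 1 μg/mL ethidium bromide, 37 °C, 15 min, in Top1 buffer (35 mM Tris-HCl pH 8.0, 72 mM KCl, 5 mM MgCl2, 5 mM DTT, 5 mM spermidine, 0.1% BSA). 5 U Top1 then added for 60 min at 37 °C. Stopped with SDS and proteinase K (50 °C, 20 min), phenol/chloroform extracted, agarose gel.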

A short description of series [30]: Toxicity in mouse. Format: organism-based. The conditions noted are these: in vivo.

Active and inactive are the calls of the source. The rule behind the calls is not given here.

The values that follow come from ChEMBL document CHEMBL2169847, “New tricks for an old natural product: discovery of highly potent evodiamine derivatives as novel antitumor agents by systemic structure-activity relationship analysis and biological evaluations” (J Med Chem, 2012).

Sequence of DNA topoisomerase 2-alpha (Homo sapiens) (P11388 whole entry): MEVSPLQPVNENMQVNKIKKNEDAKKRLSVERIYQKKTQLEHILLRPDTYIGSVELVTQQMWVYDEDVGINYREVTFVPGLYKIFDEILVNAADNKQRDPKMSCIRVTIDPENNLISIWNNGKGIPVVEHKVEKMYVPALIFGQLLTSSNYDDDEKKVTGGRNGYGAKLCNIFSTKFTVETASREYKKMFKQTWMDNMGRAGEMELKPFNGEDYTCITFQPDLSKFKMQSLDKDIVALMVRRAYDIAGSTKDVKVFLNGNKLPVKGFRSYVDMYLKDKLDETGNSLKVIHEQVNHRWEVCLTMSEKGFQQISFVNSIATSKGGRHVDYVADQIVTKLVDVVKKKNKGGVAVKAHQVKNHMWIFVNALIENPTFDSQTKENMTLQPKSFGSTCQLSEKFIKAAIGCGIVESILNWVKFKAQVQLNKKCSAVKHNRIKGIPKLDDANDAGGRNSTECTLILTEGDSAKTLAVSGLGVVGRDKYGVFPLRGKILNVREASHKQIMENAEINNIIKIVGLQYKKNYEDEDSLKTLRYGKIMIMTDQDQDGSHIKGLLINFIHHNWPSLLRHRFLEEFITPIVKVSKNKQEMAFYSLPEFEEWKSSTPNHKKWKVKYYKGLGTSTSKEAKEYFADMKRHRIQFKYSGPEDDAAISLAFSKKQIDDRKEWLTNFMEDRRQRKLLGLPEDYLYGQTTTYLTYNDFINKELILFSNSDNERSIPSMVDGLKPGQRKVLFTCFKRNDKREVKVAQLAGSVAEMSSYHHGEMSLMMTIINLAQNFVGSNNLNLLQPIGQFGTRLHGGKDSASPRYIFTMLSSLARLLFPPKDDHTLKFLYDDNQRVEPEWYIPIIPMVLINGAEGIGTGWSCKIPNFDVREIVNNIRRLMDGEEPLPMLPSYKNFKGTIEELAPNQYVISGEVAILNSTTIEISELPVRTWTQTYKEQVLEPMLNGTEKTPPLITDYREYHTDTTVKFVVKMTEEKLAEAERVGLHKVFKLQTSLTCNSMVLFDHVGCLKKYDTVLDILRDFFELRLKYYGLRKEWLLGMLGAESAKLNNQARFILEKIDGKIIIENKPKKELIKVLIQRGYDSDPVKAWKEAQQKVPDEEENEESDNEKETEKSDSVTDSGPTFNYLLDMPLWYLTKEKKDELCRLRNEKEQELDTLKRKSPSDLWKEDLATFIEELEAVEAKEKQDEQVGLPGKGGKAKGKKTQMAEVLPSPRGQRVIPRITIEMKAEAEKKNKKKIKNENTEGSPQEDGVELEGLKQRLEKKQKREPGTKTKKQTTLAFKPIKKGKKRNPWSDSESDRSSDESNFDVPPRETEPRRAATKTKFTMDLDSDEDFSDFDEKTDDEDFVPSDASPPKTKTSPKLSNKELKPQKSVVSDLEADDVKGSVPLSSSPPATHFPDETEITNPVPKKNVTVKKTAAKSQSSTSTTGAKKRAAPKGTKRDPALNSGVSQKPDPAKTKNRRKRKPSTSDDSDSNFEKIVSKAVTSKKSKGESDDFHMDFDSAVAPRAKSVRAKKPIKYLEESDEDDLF

By GI50 is commonly meant the concentration that inhibits growth by half. As for `CN1c2ccc(F)cc2C(=O)N2CCc3c([nH]c4ccc(O)cc34)[C@@H]21`, the GI50 turned out to be 5880 nM in [1]; 1230 nM in series [2]; 1750 nM in series [3]; 11 nM in series [4]; 4.6 nM in series [5].

Take `CN1c2ccc(F)cc2C(=O)N2CCc3c([nH]c4ccccc34)C21` (stereo unspecified): the inhibition result in series [6] is “inactive”. For the same molecule, the inhibition result in series [7] and in series [17] was “Active” in each case. The concentration for 50% growth inhibition (GI50) was 205000 nM in series [8]; less than 3 nM in series [9]; 34200 nM in [10]; 188000 nM in [11]; 129000 nM in [12]; 1700 nM in series [13]. Moreover, the GI50 in [14], in series [4] and in series [5] was less than 3 nM throughout. The Activity result in series [15] is listed as “Non-toxic”. For the same molecule, in series [16], the TGI result is “Active”.

In the case of `CN1c2ccc(N)cc2C(=O)N2CCc3c([nH]c4ccc(O)cc34)C21` (stereo unspecified), the inhibition result in [7], in series [23] and in series [27] was “Active” throughout. Moreover, the results for the Activity in [18] and in series [20] were 14.48% and “Non-toxic”, respectively. In [19], the outcome was Active. Besides, the GI50 came to 7 nM in [14], 7 nM in [4] and 4000 nM in [5]. Also, the TGI result in series [21] was “Active”. Moreover, the result in series [22], in [25] and in series [26] was inactive. For the same molecule, the inhibition result in series [24] was “inactive”.

`CN1c2ccccc2C(=O)N2CCc3c([nH]c4ccccc34)[C@@H]21` [EVODIAMINE]: the inhibition result in series [7] was “inactive”. For the same molecule, the GI50 in series [14] was 20200 nM; in series [4], 100000 nM; in series [5], 100000 nM. For the same molecule, the inhibition result in series [28] is “Active”.

Turning to `CC[n+]1c(-c2ccccc2)c2cc(N)ccc2c2ccc(N)cc21`, in series [29], the result was Active.

In the case of `CN1c2ccccc2C(=O)N2CCc3c([nH]c4ccc(O)cc34)C21` (stereo unspecified), the inhibition entry in [7], in series [23] and in series [17] was “Active” each time. The Activity was 13.07% in series [18], “Non-toxic” in series [20] and “Non-toxic” in series [15]. For the same molecule, in [19], the result was Active. Besides, the GI50 in series [14], in series [4] and in series [5] was less than 3 nM throughout. In addition, the TGI entry in series [21] and in series [16] was “Active” in each case. Besides, the result in [22], in [25] and in series [26] was inactive. In series [24], the inhibition result is “inactive”.

One may read the LD50 as the dose expected to kill half of the subjects tested. A lower LD50 goes with greater toxicity. The molecule `CN1c2ccccc2C(=O)N2CCc3c([nH]c4ccccc34)[C@H]21` [EVODIAMINE] had an LD50 in series [30] of 77.8 mg/kg.

As to `CN1c2ccc(F)cc2C(=O)N2CCc3c([nH]c4ccc(O)cc34)[C@H]21`, the concentration for 50% growth inhibition (GI50) is 8110 nM in series [1]; 3 nM in series [2]; 3 nM in [3]; 3.6 nM in [4]; 3.7 nM in series [5].
